Measurements published in ChEMBL document CHEMBL1149757, “Synthesis and antimalarial activity of new analogues of amodiaquine” (Eur J Med Chem, 2008).
The source made the active and inactive calls. No cut-off for these calls is given here.

Key:
[1] = Cytotoxicity against human […] cells after 7 days by MTT assay; type: cell-based
Method in brief: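 MRC-5 human embryonic lung cells seeded at 5000 per well. After 24 h, cells were washed and given two-fold drug dilutions (32 to 1.6) in RPMI + 5% FCS, with final DMSO below 0.5%. Incubated 7 days at 37 °C in 5% CO₂. MTT read-out as % reduction of 540 nm absorbance versus untreated cultures. CC50 from two experiments.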

[2] = test system: Plasmodium falciparum; test: Antimalarial activity against chloroquine-resistant Plasmodium falciparum K1 after 24 hrs by semiautomated micro dilution assay; type: functional, organism-based; conditions: K1, 24 h
Method in brief: (§1)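 Asynchronous P. falciparum cultures on human erythrocytes (0.5% parasitaemia, 1% final haematocrit) were exposed to serially diluted drug for 24 h at 37 °C. [³H]hypoxanthine was then added for a further 24 h. Cells were freeze-thawed, harvested onto glass-fibre filters and scintillation-counted against a drug-free control on the same plate. IC50 was read from concentration-response curves (mean ± SD, independent experiments). DMSO was ≤0.1%.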

[3] = test system: Plasmodium falciparum; test: Antimalarial activity against chloroquine-sensitive Plasmodium falciparum Thai after 24 hrs by semiautomated micro dilution assay
[4] = test system: Plasmodium falciparum; test: Antimalarial activity against chloroquine-resistant Plasmodium falciparum FcB1R after 24 hrs by semiautomated micro dilution assay; type: functional, organism-based; method in brief: as §1
[5] = Selectivity index, ratio of CC50 for human MRC5 cells to IC50 for Plasmodium falciparum K1; type: functional
Method in brief: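 Ratio of MRC-5 CC50 to P. falciparum K1 IC50. CC50: 7-day MTT assay at 540 nm, from two experiments. IC50: asynchronous cultures (0.5% parasitaemia, 1% haematocrit) exposed to drug for 24 h at 37 °C, then [³H]hypoxanthine added for a further 24 h. Incorporation compared with drug-free controls; mean of independent experiments.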

[6] = test system: Plasmodium berghei; test: Antimalarial activity in Plasmodium berghei ANKA 65 infected Swiss CD1 mice (Mus musculus) as reduced parasitaemia at 10 mg/kg initial oral dose and further intraperitoneal dose after 4 days; type: functional; set-up: scale not given: the % may be the effect or the level left
[7] = test system: Plasmodium berghei; test: Antimalarial activity as increased MST in Plasmodium berghei ANKA 65 infected Swiss CD1 at 10 mg/kg initial oral followed by intraperitoneal dose after 4 days; type: functional, organism-based; set-up: dose 10 mg/kg
[8] = Inhibition of haem polymerization after 24 hrs; type: functional
Method in brief: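 Lipid-induced β-hematin formation: hemin in 25 mM NaOH mixed with a 1-monooleoylglycerol suspension in 90 mM sodium acetate, pH 5. Drug added from DMSO stock; controls received equal DMSO. Incubated 24 h at 37 °C, in duplicate. Samples centrifuged at 4 °C, and the pellet washed repeatedly with 10 mM sodium phosphate pH 7.4 containing 2.5% SDS.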

[9] = test system: Plasmodium berghei; test: Antimalarial activity as increased MST in Plasmodium berghei ANKA 65 infected Swiss CD1 mice (Mus musculus) at 20 mg/kg initial oral followed by intraperitoneal dose after 4 days; type: functional
[10] = test system: Plasmodium berghei; test: Antimalarial activity as reduced parasitaemia in Plasmodium berghei ANKA 65 infected Swiss CD1 mice (Mus musculus) at 20 mg/kg initial oral followed by intraperitoneal dose after 4 days; type: functional; set-up: scale not given: the % may be the effect or the level left
[11] = test system: Plasmodium berghei; test: Antimalarial activity as reduced parasitaemia in Plasmodium berghei ANKA 65 infected Swiss CD1 mice (Mus musculus) at 40 mg/kg initial oral followed by intraperitoneal dose after 4 days; type: functional; set-up: scale not given: the % may be the effect or the level left
Method in brief: (§2)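 P. berghei ANKA 65 in 4-week-old female Swiss CD-1 mice (20–25 g), infected ip with about 10⁷ parasitized erythrocytes from a donor. Treatment at 40 mg/kg in 100% DMSO: first dose oral at infection, then ip on the following four days. Three mice per group, with three DMSO-dosed infected controls. Parasite reduction read on day 4; survival compared with untreated controls.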

[12] = test system: Plasmodium berghei; test: Antimalarial activity as increased MST in Plasmodium berghei ANKA 65 infected Swiss CD1 mice (Mus musculus) at 40 mg/kg initial oral followed by intraperitoneal dose after 4 days; type: functional, organism-based; set-up: dose 40 mg/kg; method in brief: as §2

IC50 [8] | SMILES | CC50 at 168 h [1] | IC50 [2] | IC50 [3] | IC50 [4] | Ratio CC50/IC50 [5] | Activity [6] | Activity [7] | Activity [9] | Activity [10] | Activity [11] | Activity [12]
– | CCN(CC)Cc1cccc(Nc2ccnc3cc(Cl)ccc23)c1 | 12500 nM | 17.1 nM | 13.2 nM | 15.8 nM | 731 | – | – | – | – | – | –
– | CCN(CC)Cc1ccc(O)c(Nc2ccnc3cc(Cl)ccc23)c1 | 19000 nM | 32.6 nM | 15.2 nM | – | 583 | – | – | – | – | – | –
48000 nM | CCN(CC)Cc1cc(Nc2ccnc3cc(Cl)ccc23)ccc1O.Cl | 12000 nM | – | – | – | 1276 | 100% | Active | – | – | – | –
– | CCN(CC)Cc1cccc(Nc2ccnc3cc(Cl)ccc23)c1O | > 25000 nM | 262 nM | 104 nM | 95.2 nM | >95 | – | – | – | – | – | –
70000 nM | CCN(CC)CCCC(C)Nc1ccnc2cc(Cl)ccc12 (stereo not drawn) [CHLOROQUINE] | > 32000 nM | – | – | – | – | 100% | Active | – | – | – | –
– | CCN(CC)Cc1cc(O)cc(Nc2ccnc3cc(Cl)ccc23)c1 | > 25000 nM | 42.8 nM | 25.3 nM | 35.2 nM | >584 | – | – | – | – | – | –
– | CCN(CC)Cc1ccc(Nc2ccnc3cc(Cl)ccc23)cc1O [ISOQUINE] | 8000 nM | 7.3 nM | 4.3 nM | 5.4 nM | 1096 | – | – | – | – | – | –
– | CCN(CC)Cc1cc(NCCN2CCCCC2)cc(Nc2ccnc3cc(Cl)ccc23)c1 | 4000 nM | 26.5 nM | 15.6 nM | 19.1 nM | 152 | – | – | – | – | – | –

SMILES | IC50 [8] | CC50 at 168 h [1] | IC50 [2] | IC50 [3] | IC50 [4] | Ratio CC50/IC50 [5] | Activity [6] | Activity [7] | Activity [9] | Activity [10] | Activity [11] | Activity [12]
CCN(CC)Cc1cc(N)cc(Nc2ccnc3cc(Cl)ccc23)c1 | 153000 nM | > 25000 nM | 32.3 nM | 16.3 nM | 18.1 nM | 774 | – | – | 63% | 96% | 100% | Active
